Measured values of several laboratories.
Protocols differ between the studies behind these lines.
Target: Serine/threonine-protein kinase DCLK3 (DCLK3, Homo sapiens, UniProt Q9C098)
Residues used in one study (Q9C098 1-648): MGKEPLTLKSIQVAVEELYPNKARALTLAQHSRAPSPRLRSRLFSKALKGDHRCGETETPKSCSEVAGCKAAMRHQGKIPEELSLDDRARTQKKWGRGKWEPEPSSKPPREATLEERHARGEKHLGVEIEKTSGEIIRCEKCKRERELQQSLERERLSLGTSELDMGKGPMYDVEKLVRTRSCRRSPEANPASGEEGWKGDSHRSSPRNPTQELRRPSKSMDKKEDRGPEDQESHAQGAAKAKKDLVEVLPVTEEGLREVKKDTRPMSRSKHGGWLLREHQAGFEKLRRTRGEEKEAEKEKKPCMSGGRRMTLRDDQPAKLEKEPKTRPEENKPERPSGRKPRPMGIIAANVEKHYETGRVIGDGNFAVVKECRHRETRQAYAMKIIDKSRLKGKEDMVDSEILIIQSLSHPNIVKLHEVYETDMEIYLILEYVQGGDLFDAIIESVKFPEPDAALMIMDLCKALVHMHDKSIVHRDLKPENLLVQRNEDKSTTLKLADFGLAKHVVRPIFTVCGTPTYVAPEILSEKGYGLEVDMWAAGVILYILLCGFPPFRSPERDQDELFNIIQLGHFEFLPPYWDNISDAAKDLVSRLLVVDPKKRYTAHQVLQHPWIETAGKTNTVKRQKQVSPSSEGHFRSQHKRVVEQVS

Cc1cnn2ncc(-c3ccnc(N(C)C)n3)c2c1  remaining binding (binding; 1 µM): 93%
COc1cnc(Nc2cccc(S(N)(=O)=O)c2)nc1N1CCN(c2ccccc2)C(=O)C1  remaining binding (binding; competition with immobilised ligand; 1 µM): 100%
CN(C)c1nccc(-c2cnc3ncccn23)n1  remaining binding (binding; 1 µM): 76%
C[C@H](c1cccc(C#N)c1)n1cc(Cl)cc(C(N)=O)c1=N  remaining binding (cell-free assay; competition with immobilised ligand; 1 µM): 99%
CNC(=O)[C@@H]1CC[C@@H](n2c(-c3ccc4cnccc4c3)nc3ccc(C(=O)NCc4cccc(C(N)=O)c4)cc32)C1  remaining binding (binding; competition with immobilised ligand; 1 µM): 100%
C=CC(=O)N1CCC(C(=O)NCC(=O)N2CCN(c3nc(-c4cnc(N)nc4C(F)F)nc(N4CCOCC4)n3)CC2)CC1  remaining binding (binding; competition with immobilised ligand; 1 µM): 96%
COc1ncc2cc3ccccc3nc2c1C#N  remaining binding (cell-free assay; competition with immobilised ligand; 5 µM): 100%
CCCCN(CCCC)C(=O)CN1C[C@@H](c2cc(OC)c3c(c2)OCO3)[C@H](C(=O)O)[C@H]1CC(C)(C)CCC  remaining binding (cell-free assay; competition with immobilised ligand; 1 µM): 100%
CN(C)c1nccc(-c2cnn3ncccc23)n1  remaining binding (binding; 1 µM): 100%
CC(C)(O)c1cncc(-c2nc3ccc(F)cc3n2C2CC2)c1  remaining binding (cell-free assay; competition with immobilised ligand; 1 µM): 100%
C[C@@H]1CCN(c2nccc(-c3cnn4ncccc34)n2)C1  remaining binding (binding; 1 µM): 100%
O=C(c1ccc(Nc2ncc(Cl)c(-c3cc4ccccc4s3)n2)cc1)N1CCC(N2CCCC2)CC1  remaining binding (binding; competition with immobilised ligand; 1 µM): 0.9%
COc1ccnn2ncc(-c3ccnc(N(C)C)n3)c12  remaining binding (binding; 1 µM): 100%
FC(F)(F)Oc1cccc(-c2cnc3ccc(-c4ccncc4)nn23)c1  remaining binding (cell-free assay; competition with immobilised ligand; 5 µM): 100%
O=C(NCCCN1CCOCC1)c1ccc(Nc2nccc(-c3cc4ccccc4s3)n2)cc1  remaining binding (binding; competition with immobilised ligand; 1 µM): 0.4%
CC1=C(C#N)[C@@H](c2ccc3[nH]nc(C)c3c2)C(C#N)=C(c2ccc(Cl)cc2)N1  remaining binding (cell-free assay; competition with immobilised ligand; 1 µM): 71.3%
N[C@@H]1CCN(c2nccc(-c3cnn4ncccc34)n2)C1  remaining binding (binding; 1 µM): 100%
Cn1cc(Cl)c2c(Oc3c(F)cc(Nc4cc(Cl)nc(N)n4)cc3F)ccnc21  remaining binding (cell-free assay; competition with immobilised ligand; 0.1 µM): 89%
O=C(Nc1c[nH]nc1C(=O)NC1CCNCC1)c1cc(F)cc(F)c1  remaining binding (binding; competition with immobilised ligand; 1 µM): 93%
COc1ccc2c(c1)O[C@@H](c1ccc(OC)c(OC)c1)C[C@H]2NC(=O)C1(c2ccc3c(c2)OC(F)(F)O3)CC1  remaining binding (cell-free assay; competition with immobilised ligand; 1 µM): 98%
O=C(NCCCN1CCOCC1)c1ccc(Nc2ncc(Cl)c(-c3ccc(Cl)s3)n2)cc1  remaining binding (binding; competition with immobilised ligand; 1 µM): 1.9%
